The results in this text go back to PMC10883374 (Science Advances, 2022).

The target of one assay is F135A mutant dSAMTOR (Drosophila melanogaster, UniProt Q9W138, F135A). The experiment in a line: ITC ligand binding, F135A dSAMTOR. A digest of the protocol:
(§1)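 Tag-free dSAMTOR, expressed as His6-SUMO fusion in E. coli BL21(DE3), purified by Ni-NTA and gel filtration into 10 mM Hepes pH 7.5, 150 mM NaCl, 1 mM DTT. At 25°C, 1 mM SAM or SAH was titrated into 0.2 mM protein over 20 injections, with a background titration into buffer. Single-site fit gave Kd, ΔH and n; ΔG and ΔS were calculated. Runs: three for measurable binding, two for undetectable binding.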

The next assay has as its target V66W/E67P mutant dSAMTOR (Drosophila melanogaster, UniProt Q9W138, E67P/V66W). Briefly: ITC ligand binding, V66W/E67P dSAMTOR. Put shortly: as §1
Assay [1] addresses N-terminal truncated dSAMTOR (Δ1-64) (Drosophila melanogaster, UniProt Q9W138). The experiment in a line: ITC ligand binding, Δ1-64 dSAMTOR. A digest of the protocol:
as §1

The target in assay [2] is T1, hSAMTOR (WT) interaction with GATOR1-KICSTOR (Homo sapiens, UniProt Q1RMZ1).
T1 sequence (Q1RMZ1 1-405): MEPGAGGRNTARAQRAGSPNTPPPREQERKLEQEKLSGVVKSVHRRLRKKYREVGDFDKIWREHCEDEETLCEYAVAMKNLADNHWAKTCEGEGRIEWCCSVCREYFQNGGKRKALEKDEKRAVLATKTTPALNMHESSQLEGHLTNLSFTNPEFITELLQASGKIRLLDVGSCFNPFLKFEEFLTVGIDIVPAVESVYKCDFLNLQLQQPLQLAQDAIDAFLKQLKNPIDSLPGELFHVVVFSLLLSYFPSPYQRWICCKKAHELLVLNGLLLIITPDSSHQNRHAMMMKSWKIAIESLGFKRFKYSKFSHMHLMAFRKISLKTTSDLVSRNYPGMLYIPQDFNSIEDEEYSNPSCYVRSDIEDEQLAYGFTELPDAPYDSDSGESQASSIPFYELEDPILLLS
The assay is classed as biochemical. The following applies: WT full-length hSAMTOR, HEK 293T cell lysates, 0.5 mM SAM.

Assay [3] addresses T2, R95A hSAMTOR interaction with GATOR1-KICSTOR (Homo sapiens, UniProt Q1RMZ1, R95A).
T2 sequence (Q1RMZ1 1-405 R95A): T1 sequence (Q1RMZ1 1-405) with R95A
The experiment in a line: Co-IP of Flag-hSAMTOR-R95A with HA-Nprl3 and Myc-Kaptin with or without SAM. Type of assay: biochemical. Conditions: HEK 293T cell lysates, 0.5 mM SAM.

Assay [4] has as its target T3, D190A hSAMTOR interaction with GATOR1-KICSTOR (Homo sapiens, UniProt Q1RMZ1, D190A).
T3 sequence (Q1RMZ1 1-405 D190A): T1 sequence (Q1RMZ1 1-405) with D190A
The experiment in a line: Co-IP of Flag-hSAMTOR-D190A with HA-Nprl3 and Myc-Kaptin with or without SAM. The assay is classed as biochemical. The following applies: HEK 293T cell lysates, 0.5 mM SAM.

Assay [5] has as its target dSAMTOR (WT, full-length) (Drosophila melanogaster, UniProt Q9W138). Briefly: ITC ligand binding, WT dSAMTOR. Put shortly:
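Full-length dSAMTOR was expressed as His6-SUMO fusion in E. coli BL21 (DE3), Ni-NTA purified, tag-cleaved, then gel-filtered into 10 mM Hepes pH 7.5, 150 mM NaCl, 1 mM DTT. ITC ran at 25°C: 20 × 2 µl injections of 1 mM SAM or SAH into 0.2 mM protein, discarding an initial 0.8 µl injection, with a buffer background titration. Single-site nonlinear least-squares fit gave ΔH, n and Kd.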

Changes are numbered by the printed parent chain. Entries after “also recorded” stand apart in the source; their conditions may differ.

dSAMTOR (WT, full-length), sequence (Q9W138 whole entry, the tested form may be a part): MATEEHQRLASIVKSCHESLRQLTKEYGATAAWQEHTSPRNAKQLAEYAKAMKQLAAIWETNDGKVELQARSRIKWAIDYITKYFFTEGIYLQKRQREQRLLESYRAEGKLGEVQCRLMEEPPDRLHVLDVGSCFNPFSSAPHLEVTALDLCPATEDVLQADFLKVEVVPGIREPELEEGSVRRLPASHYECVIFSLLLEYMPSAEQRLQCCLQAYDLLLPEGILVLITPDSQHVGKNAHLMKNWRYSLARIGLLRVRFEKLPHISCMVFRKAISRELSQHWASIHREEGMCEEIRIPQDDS
V66W/E67P mutant dSAMTOR, sequence (Q9W138 whole entry V66W/E67P, the tested form may be a part): as the sequence (Q9W138 whole entry, the tested form may be a part) above, with V66W, E67P counted along it
F135A mutant dSAMTOR, sequence (Q9W138 whole entry F135A, the tested form may be a part): as the sequence (Q9W138 whole entry, the tested form may be a part) above, with F135A counted along it
N-terminal truncated dSAMTOR (Δ1-64), sequence (Q9W138 65-302, stated change not applied): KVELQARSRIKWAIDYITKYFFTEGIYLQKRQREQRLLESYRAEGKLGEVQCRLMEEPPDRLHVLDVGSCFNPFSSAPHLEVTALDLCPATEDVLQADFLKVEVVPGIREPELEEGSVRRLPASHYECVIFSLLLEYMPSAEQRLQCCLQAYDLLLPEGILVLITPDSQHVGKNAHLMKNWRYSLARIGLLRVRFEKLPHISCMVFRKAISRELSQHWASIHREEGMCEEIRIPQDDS

One may read the Kd as the free concentration of one partner at which half of the binding sites on the other are occupied at equilibrium, for simple one-to-one binding. Low values mean a tighter complex, high ones a looser complex. Regarding `C[S+](CC[C@H](N)C(=O)[O-])C[C@H]1O[C@@H](n2cnc3c(N)ncnc32)[C@H](O)[C@@H]1O` (stereo partly drawn) [SAM, S-adenosylmethionine], the Kd at F135A mutant dSAMTOR was found to be 6.46 ± 0.4 µM; on V66W/E67P mutant dSAMTOR, 9.47 ± 0.81 µM; in assay [1] it was 6.78 ± 0.75 µM; in assay [5] it was 10.7 ± 0.88 µM. For the same compound, on F135A mutant dSAMTOR (F135A vs WT dSAMTOR, ITC), the “increase of binding affinity compared to the WT dSAMTOR” value is less than 2 fold. The n value on F135A mutant dSAMTOR (ITC, 25°C, F135A dSAMTOR) is 0.79 ± 0.01; at V66W/E67P mutant dSAMTOR (ITC, 25°C, V66W/E67P dSAMTOR), 0.88 ± 0.02; in assay [1] (ITC, 25°C, Δ1-64 dSAMTOR), 0.91 ± 0.01; in assay [5] (ITC, 25°C, WT dSAMTOR), 0.75 ± 0.08. Further, the ΔH on F135A mutant dSAMTOR (ITC, 25°C, F135A dSAMTOR) was -5.24 ± 0.11 kcal/mol; on V66W/E67P mutant dSAMTOR (ITC, 25°C, V66W/E67P dSAMTOR), -3.01 ± 0.08 kcal/mol; in assay [1] (ITC, 25°C, Δ1-64 dSAMTOR) it was -1.16 ± 0.01 kcal/mol; in assay [5] (ITC, 25°C, WT dSAMTOR), -2.12 ± 0.05 kcal/mol. The TΔS in assay [1] (ITC, 25°C, Δ1-64 dSAMTOR) amounted to 5.89 kcal/mol; in assay [5] (ITC, 25°C, WT dSAMTOR) it was 4.66 kcal/mol. Besides, the “effect of SAM on interaction of hSAMTOR with GATOR1-KICSTOR (co-IP)” value in assay [2] is “essentially disrupts its interactions with GATOR1-KICSTOR; also recorded: substantially weakens the interaction”; in assay [3], “comparable interactions with GATOR1 and KICSTOR in both the absence and presence of SAM”; in assay [4], “comparable interactions with GATOR1 and KICSTOR in both the absence and presence of SAM”.
